{"data": "Assay results collected from several papers", "Sialidase-4": "Sialidase-4 (Homo sapiens, UniProt Q8WWR8)", "ache": "Acetylcholinesterase (ache, Electrophorus electricus, UniProt O42275)", "ALOX15": "Polyunsaturated fatty acid lipoxygenase ALOX15 (ALOX15, Homo sapiens, UniProt P16050)", "note": "Lines come from different studies, so protocols differ."}
{"SMILES": "CC(C)CCC(=O)N[C@H]1[C@H]([C@H](O)[C@H](O)CO)OC(C(=O)O)=C[C@@H]1O", "target": "Sialidase-4", "assay": "enzyme activity, inhibitor", "IC50 [µM]": 270}
{"SMILES": "COc1ccc(-c2nnc(-c3ccc(OCc4cn(Cc5ccc(Br)cc5)nn4)cc3)o2)cc1", "target": "ache", "assay": "enzyme activity, inhibitor, Ellman", "IC50 [µM]": "> 100"}
{"SMILES": "CC(C(=O)O)n1nc(Cn2cc3cc(OCCF)c(Cl)cc3n2)c2ccccc2c1=O (racemic)", "target": "Sphingosine 1-phosphate receptor 1 (S1PR1, Homo sapiens, UniProt P21453)", "assay": "ligand displacement, radioligand", "conditions": "cell membranes", "IC50 [µM]": "> 1"}
{"SMILES": "CCN(C)C(=O)Oc1ccc(CCC(=O)N2CCc3ccccc3C2)cc1OC", "target": "ache", "assay": "enzyme activity, inhibitor, Ellman", "IC50 [µM]": 10.6}
{"SMILES": "CCOC(=O)c1ccccc1-c1c2ccc(=O)cc-2oc2cc(OCCCNc3c(-c4ccc5ccccc5c4)nc4ccccn34)ccc12", "target": "ALOX15", "assay": "enzyme activity, inhibitor, absorbance", "IC50 [µM]": "> 100"}
{"SMILES": "CC(C)(C)OC(=O)NC1CCCN(C(=O)/C=C/c2ccc([N+](=O)[O-])cc2)C1 (stereo not drawn)", "target": "ache", "assay": "enzyme activity, inhibitor, Ellman", "IC50 [µM]": "> 50"}
{"SMILES": "CCOC(=O)c1ccccc1-c1c2ccc(=O)cc-2oc2cc(OCCCNc3c(-c4ccc(OC(C)=O)cc4)nc4ccccn34)ccc12", "target": "ALOX15", "assay": "enzyme activity, inhibitor, absorbance", "IC50 [µM]": "> 100"}
{"SMILES": "COc1cc(CCC(=O)N2CCC(Cc3ccccc3)CC2)ccc1OC(=O)N(c1ccccc1)c1ccccc1", "target": "ache", "assay": "enzyme activity, inhibitor, Ellman", "IC50 [µM]": 10.5}
{"SMILES": "CCCC[C@H]1C(=O)N(C)[C@@H](CCCC)C(=O)N[C@@H](CCCCNC(=O)CN2CCN(CC(=O)O)CCN(CC(=O)O)CC2)C(=O)N[C@H](C(=O)NCC(N)=O)CSCC(=O)N[C@@H](Cc2ccc(O)cc2)C(=O)N(C)[C@@H](C)C(=O)N[C@@H](CC(N)=O)C(=O)N2CCC[C@H]2C(=O)N[C@@H](Cc2c[nH]cn2)C(=O)N[C@@H](CCC(=O)O)C(=O)N2C[C@H](O)C[C@H]2C(=O)N[C@@H](Cc2c[nH]c3ccccc23)C(=O)N[C@@H](CO)C(=O)N[C@@H](Cc2cn(CC(=O)O)c3ccccc23)C(=O)N1C", "target": "Programmed cell death 1 ligand 1 (CD274, Homo sapiens, UniProt Q9NZQ7)", "assay": "ligand displacement, radioligand", "IC50 [µM]": 0.00245}
{"SMILES": "Fc1ccc(-c2nnc(-c3ccc(OCc4cn(Cc5ccc(Cl)cc5)nn4)cc3)o2)cc1", "target": "ache", "assay": "enzyme activity, inhibitor, Ellman", "IC50 [µM]": "> 100"}
{"SMILES": "CC(C)Cc1cn([C@H]2[C@H]([C@H](O)[C@H](O)CO)OC(C(=O)O)=C[C@@H]2O)nn1", "target": "Sialidase-4", "assay": "enzyme activity, inhibitor", "IC50 [µM]": "> 500"}
{"SMILES": "O=C(N1CCC2(CC1)C[C@@H](CN1CCCCS1(=O)=O)CCO2)C1(c2ccccc2)CCCC1", "target": "ATP-dependent RNA helicase DDX3X (DDX3X, Homo sapiens, UniProt O00571)", "assay": "ATPase activity, inhibitor", "IC50 [µM]": "> 50"}
{"SMILES": "CC(C)(C)c1cn([C@H]2[C@H]([C@H](O)[C@H](O)CO)OC(C(=O)O)=C[C@@H]2O)nn1", "target": "Sialidase-4", "assay": "enzyme activity, inhibitor", "IC50 [µM]": 80}
{"SMILES": "CN1CC[C@@]2(C)c3cc(OC(=O)Nc4ccccc4)ccc3N(C)[C@@H]12", "target": "Aldehyde dehydrogenase 1A1 (ALDH1A1, Homo sapiens, UniProt P00352)", "assay": "enzyme activity, inhibitor, fluorescence", "IC50 [µM]": "< 10"}
{"SMILES": "CN(C(=O)CC(C)(C)C)[C@H]1[C@H]([C@H](O)[C@H](O)CO)OC(C(=O)O)=C[C@@H]1O", "target": "Sialidase-4", "assay": "enzyme activity, inhibitor", "IC50 [µM]": "> 500"}
{"SMILES": "CCN(C)C(=O)Oc1ccc(/C=C/C(=O)NC2CCN(Cc3ccccc3)CC2)cc1OC", "target": "ache", "assay": "enzyme activity, inhibitor, Ellman", "IC50 [µM]": 3.9}
{"SMILES": "CCOC(=O)c1ccccc1-c1c2ccc(=O)cc-2oc2cc(OCCCNc3c(-c4ccc([N+](=O)[O-])cc4)nc4ccccn34)ccc12", "target": "ALOX15", "assay": "enzyme activity, inhibitor, absorbance", "IC50 [µM]": "> 100"}
{"SMILES": "CC(C)(C)CN[C@H]1[C@H]([C@H](O)[C@H](O)CO)OC(C(=O)O)=C[C@@H]1O", "target": "Sialidase-4", "assay": "enzyme activity, inhibitor", "IC50 [µM]": 40}
